Compound activity from PubChem BioAssay.
KDM4C inh: inhibitors of GASC-1 (KDM4C) histone demethylase, primary screen, biochemical, single concentration HTS. GST-KDM4C 2-372, H3K9me3 peptide, LANCE TR-FRET. inhibition, % at 12.5 µM. 0.15% of 96,000 active;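 active means mean replicate inhibition above about 25%, with at least 55% of replicates also reaching it, limit read from the data, passing the limit was not always enough; inconclusive means only one of those two conditions met; inactive means neither condition met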
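Compound: one test concentration per compound; Material: GST-GASC-1 enzyme fragment 2-372; Amount: GASC-1 enzyme at 10 nM final in reaction; Also added: H3K9me3 peptide substrate, Fe(II), 2-oxoglutarate; Technique: LANCE TR-FRET; Times: 30 min demethylation and 1 h detection at room temperature.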
T cruzi growth-1: T. cruzi intracellular proliferation inhibitors, primary screen, cell-based, beta-gal Tulahuen parasites, NIH3T3 host, luminescence | AID 624255, 2012 | inhibition, % at 8.34 µM | T. cruzi beta-gal in NIH3T3, GalScreen luminescence, 90 h | 5.9% of 77,000 active;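 active means mean inhibition above about 93%, with at least 55% of replicates each passing it, limit read from the data, passing the limit was not always enough; inconclusive means only one of those two conditions holds; inactive means neither condition holds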
IDH1 R132H inh: inhibitors of IDH1 R132H reductase, primary screen, biochemical, plate reader, single point | Isocitrate dehydrogenase [NADP] cytoplasmic (Homo sapiens), O75874 | diaphorase/resazurin fluorescence, 60 min | inhibition, % at 10 µM | 0.18% of 70,000 active | AID 624101, 2012; in the data active means inhibition above about 34%; inconclusive means no clear call, values can overlap the other calls; inactive means below about 11%;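 further: 0% = DMSO and 100% = no enzyme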
Target sequence (O75874 whole entry R132H): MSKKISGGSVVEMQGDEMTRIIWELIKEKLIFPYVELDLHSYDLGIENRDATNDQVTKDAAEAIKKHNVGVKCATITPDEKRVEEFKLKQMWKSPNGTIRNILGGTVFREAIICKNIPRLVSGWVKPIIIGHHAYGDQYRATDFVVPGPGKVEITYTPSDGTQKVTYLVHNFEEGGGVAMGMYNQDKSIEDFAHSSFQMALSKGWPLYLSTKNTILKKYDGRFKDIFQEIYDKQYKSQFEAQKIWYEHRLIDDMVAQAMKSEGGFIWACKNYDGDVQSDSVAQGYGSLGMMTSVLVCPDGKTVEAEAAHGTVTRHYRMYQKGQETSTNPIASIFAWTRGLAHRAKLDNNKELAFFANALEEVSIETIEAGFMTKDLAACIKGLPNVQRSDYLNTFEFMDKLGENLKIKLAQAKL
T cruzi growth-2: T. cruzi intracellular proliferation inhibitors, confirmation, cell-based, NIH3T3 host, beta-gal parasite, luminescence, cherry-pick; inhibition, % at 8.35 µM; T. cruzi beta-gal in NIH3T3, GalScreen luminescence, 90 h; 72% of 5,600 active; shares compounds with T cruzi growth-1;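 active means mean replicate inhibition above about 95% and at least 55% of replicates individually reaching it, limit read from the data; inconclusive means only one of the two criteria is met; inactive means neither criterion is met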
T cruzi growth-3: inhibitors of intracellular T. cruzi replication, confirmation, NIH3T3 host cells, beta-gal parasites, cherry-pick, set 2; inhibition, % at 2.09 µM; 21% of 5,600 active; shares compounds with T cruzi growth-1; T. cruzi beta-gal in NIH3T3, GalScreen luminescence, 90 h;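 active means mean inhibition above about 95%, with at least 55% of replicates also reaching it, limit read from the data; inconclusive means meets just one of the two conditions; inactive means meets neither condition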;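 further: plate controls were neutral control median for no effect and positive control median for full effect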
3T3 cytotox: cytotoxicity in mouse NIH/3T3 fibroblasts, confirmation, cytotoxicity control for T. cruzi proliferation inhibitor project, cell-based, cherry-pick, single point | cytotoxicity (signal decrease), % at 8.35 µM | 14% of 5,600 active | shares compounds with T cruzi growth-1 | AID 651742, 2012 | NIH/3T3 viability, CellTiter-Glo ATP luminescence, 90 h;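 active means mean signal decrease across replicates above about 35% based on untreated-well scatter, with enough replicates individually passing, limit read from the data; inconclusive means no rule stated though some were filed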;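 further: 0% = median of neutral control wells and 100% = median of positive control wells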
3T3 cytotox 2: NIH/3T3 fibroblast cytotoxicity, confirmation, cytotoxicity control, cell-based, cherry-pick, single point, set 2; NIH/3T3 viability, CellTiter-Glo ATP luminescence, 90 h; 56% of 5,600 active; shares compounds with T cruzi growth-1; inhibition, % at 24.9 µM;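 active means mean loss of cell viability signal at or above a set limit, and enough replicates individually reaching it; inconclusive means meets only the mean limit or only the replicate share; inactive means meets neither condition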;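 further: 0% = median of neutral control wells and 100% = median of positive control wells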
The depositor's hits bear a star; ? = inconclusive; nt = no result given. Many of the other results were omitted from the sample, so hits are more common in it than they were.

SMILES	KDM4C inh	T cruzi growth-1	IDH1 R132H inh	T cruzi growth-2	T cruzi growth-3	3T3 cytotox	3T3 cytotox 2
C[C@H](CO)N1C[C@H](C)[C@@H](CN(C)Cc2ccc(Cl)c(Cl)c2)OCCCC[C@H](C)Oc2ccc(NC(=O)CCC(F)(F)F)cc2C1=O	nt	79.9	0.1	nt	nt	nt	nt
Cc1ccccc1S(=O)(=O)N1[C@H](C#N)[C@H](c2ccc(-c3ccc(F)cc3)cc2)[C@@H]1CO	-4.7	92.2	nt	nt	nt	nt	nt
C[C@H]1CN([C@@H](C)CO)S(=O)(=O)c2ccc(/C=C/c3ccccc3)cc2O[C@H]1CN(C)C(=O)c1ccc2c(c1)OCO2	-2.2	?	-0.1	103.0*	92.6	32.7	?
CCC(=O)N1CC(=O)N2[C@@H](CO)[C@@H](c3ccc(C#CCC(C)C)cc3)[C@@H]2C1	-3.1	nt	nt	nt	nt	nt	nt
C[C@H]1CCCCO[C@@H](CN(C)C(=O)Nc2ccc(F)cc2)[C@@H](C)CN([C@@H](C)CO)C(=O)c2cc(NC(=O)Cc3ccccc3)ccc2O1	-2.1	113.2*	nt	66.7	54.9	-25.3	1.6
Cc1ccc(S(=O)(=O)N(C)C[C@H]2OCCCC[C@H](C)Oc3ccc(NS(=O)(=O)c4cccs4)cc3C(=O)N([C@@H](C)CO)C[C@@H]2C)cc1	0.5	85.6	-1.8	nt	nt	nt	nt
O=C(c1ccc(F)cc1)N1CCCCN2[C@H](C1)[C@@H](c1ccc(-c3ccc(F)cc3)cc1)[C@@H]2CO	nt	97.7*	nt	103.0*	51.5	42.5*	103.2*
COc1ccc(NC(=O)Nc2ccc3c(c2)C(=O)N([C@@H](C)CO)C[C@@H](C)[C@H](CN(C)C(=O)C2CCCCC2)OCCCC[C@@H](C)O3)cc1	0.3	?	nt	?	15.7	-4.0	-2.2
C[C@@H]1CN([C@@H](C)CO)C(=O)c2cc(NC(=O)NC3CCCCC3)ccc2O[C@@H]1CN(C)Cc1ccc(Cl)c(Cl)c1	0.6	?	-6.2	96.8*	9.7	28.2	27.2
C[C@@H]1CN([C@H](C)CO)C(=O)c2cc(NC(=O)c3ccccc3)ccc2O[C@@H](C)CCCCO[C@@H]1CN(C)S(=O)(=O)c1ccc(F)cc1	-0.8	nt	nt	nt	nt	nt	nt
CCn1c(SCC(=O)Nc2ccc(Cl)c(Cl)c2)nnc1-c1cc2cccc(OC)c2o1	nt	nt	0.0	nt	nt	nt	nt
CC(=O)N(C[C@@H]1N[C@@H](CO)[C@@H]1c1ccc(-c2cccnc2)cc1)C1CCCC1	-4.2	-12.5	nt	nt	nt	nt	nt
O=[N+]([O-])c1ccc(N2CCNCC2)cc1NCc1ccccn1	nt	nt	0.2	nt	nt	nt	nt
COc1ccccc1S(=O)(=O)N(C)C[C@@H]1Oc2cc(/C=C/c3ccccc3)ccc2S(=O)(=O)N([C@H](C)CO)C[C@@H]1C	10.9	127.9*	1.2	100.1*	103.4*	-4.1	28.8*
C[C@H](CO)N1C[C@H](C)[C@@H](CN(C)C(=O)Nc2ccc(C(F)(F)F)cc2)Oc2ccc(NC(=O)Nc3ccc(C(F)(F)F)cc3)cc2C1=O	-4.7	nt	nt	nt	nt	nt	nt
O=C(NCC[C@@H]1CC[C@@H](NC(=O)c2cnccn2)[C@@H](CO)O1)c1ccc2c(c1)OCO2	0.4	nt	0.1	nt	nt	nt	nt
COCC#Cc1cnc2c(c1)C(=O)N([C@@H](C)CO)C[C@@H](C)[C@H](CN(C)C(=O)NC1CCCC1)O2	-0.1	65.9	-1.4	nt	nt	nt	nt
C[C@@H]1CCCCO[C@H](CN(C)C(=O)Nc2ccccc2)[C@@H](C)CN([C@@H](C)CO)C(=O)c2cc(NC(=O)Cc3ccccc3)ccc2O1	-0.1	20.8	-0.6	nt	nt	nt	nt
COc1ccccc1-c1ccc([C@@H]2[C@H](C#N)N(C(=O)CN(C)C)[C@H]2CO)cc1	3.6	52.9	nt	nt	nt	nt	nt
CN1CCCCN2[C@H](CO)[C@@H](c3ccc(/C=C/c4ccccc4)cc3)[C@H]2C1	-1.5	59.0	nt	nt	nt	nt	nt
C[C@@H]1CCCCO[C@@H](CN(C)C(=O)Nc2ccc3c(c2)OCO3)[C@H](C)CN([C@@H](C)CO)C(=O)c2cc(NS(=O)(=O)c3ccc(Cl)cc3)ccc2O1	8.6	80.2	nt	nt	nt	nt	nt
C[C@H]1CN([C@@H](C)CO)S(=O)(=O)c2ccc(Br)cc2O[C@@H]1CN(C)S(=O)(=O)c1ccc(F)cc1	-2.5	89.7	-1.2	nt	nt	nt	nt
C[C@@H]1CN([C@H](C)CO)C(=O)c2cc(NC(=O)NC3CCCCC3)ccc2O[C@@H]1CN(C)Cc1ccc(-c2ccccc2)cc1	-2.3	48.3	2.8	nt	nt	nt	nt
C[C@@H]1CCCCO[C@H](CN(C)C(=O)NC2CCCCC2)[C@H](C)CN([C@H](C)CO)C(=O)c2cc(NS(=O)(=O)c3ccccc3)ccc2O1	-0.8	105.6*	nt	72.5	37.5	-8.1	-23.5
